# ANO1 activ: activates or potentiates the mouse TMEM16A chloride channel | Q8BHY3 | HEK293 TMEM16A/YFP-H148Q/I152L, iodide quench fluorescence; hits give low values | B-score at 10 µM | actives 0.3% (n = 340,000) | AID 623877;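 active means fluorescence-ratio B-score plate-corrected deviation score at least 3 library SD below zero, with starting fluorescence score within 5 deviations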;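 further: channel opened by trigger with iodide after compound preincubation; score built on the fluorescence ratio of max minus min over baseline; more negative score means more quench and so TMEM16A activation or potentiation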
# Target sequence (Q8BHY3 whole entry, looked up): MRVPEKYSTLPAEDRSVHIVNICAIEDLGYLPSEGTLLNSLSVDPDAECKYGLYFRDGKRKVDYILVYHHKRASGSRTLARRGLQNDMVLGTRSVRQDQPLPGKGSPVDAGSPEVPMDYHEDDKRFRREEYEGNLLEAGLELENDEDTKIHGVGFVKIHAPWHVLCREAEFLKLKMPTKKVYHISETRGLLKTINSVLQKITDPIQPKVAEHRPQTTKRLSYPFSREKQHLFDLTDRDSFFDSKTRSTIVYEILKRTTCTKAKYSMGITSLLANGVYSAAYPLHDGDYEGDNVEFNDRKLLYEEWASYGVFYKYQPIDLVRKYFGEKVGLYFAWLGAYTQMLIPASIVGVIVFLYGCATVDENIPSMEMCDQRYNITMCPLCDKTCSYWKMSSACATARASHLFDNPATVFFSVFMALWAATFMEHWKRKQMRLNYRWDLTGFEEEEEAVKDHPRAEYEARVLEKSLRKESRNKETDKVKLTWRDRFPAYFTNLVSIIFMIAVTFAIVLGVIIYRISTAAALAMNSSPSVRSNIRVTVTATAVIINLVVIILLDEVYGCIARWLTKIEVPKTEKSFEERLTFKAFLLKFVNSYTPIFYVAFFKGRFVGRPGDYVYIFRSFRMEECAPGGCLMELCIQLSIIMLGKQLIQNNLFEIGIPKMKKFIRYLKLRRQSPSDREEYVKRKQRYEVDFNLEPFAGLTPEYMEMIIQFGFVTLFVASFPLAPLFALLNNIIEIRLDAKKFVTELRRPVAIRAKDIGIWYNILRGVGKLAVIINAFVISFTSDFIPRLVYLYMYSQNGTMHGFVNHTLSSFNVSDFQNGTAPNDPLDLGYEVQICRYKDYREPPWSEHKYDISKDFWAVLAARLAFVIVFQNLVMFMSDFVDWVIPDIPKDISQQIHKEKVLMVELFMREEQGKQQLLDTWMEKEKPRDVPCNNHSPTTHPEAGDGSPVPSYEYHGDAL
# ANO1 block: mouse TMEM16A channel inhibition, primary screen; Q8BHY3; actives 1.2% (n = 310,000); HEK293 TMEM16A/YFP iodide influx fluorescence, ionomycin; AID 588511; normalized B-score (activity score, 25-100; higher = stronger inhibition) at 10 µM;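 active means ratio plate-corrected score three or more library SD toward inhibition, starting fluorescence score within five deviations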;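 further: score derived from kinetic fluorescence span divided by baseline fluorescence per well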
# UBC13 polyUb: human UBC13 polyubiquitination inhibition; P61088; UBC13 polyubiquitin chain formation, TR-FRET; inhibition, % at 20 µM; actives 0.47% (n = 330,000); in the data active means inhibition above about 45%, passing the limit was not always enough
# DNA FID counter: counter-screen for HCV NS3 helicase inhibitors: DNA intercalator displacement | DNA fluorescent intercalator displacement, fluorescence | inhibition, % at 7.9 µM | actives 0.17% (n = 290,000) | AID 1845; in the data active means inhibition above about 37%;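 further: 0% = vehicle and 100% = reference compound; higher means more ethidium bromide displaced from hairpin DNA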
# Apaf-1 inh: blocks human Apaf-1 apoptosome activity; O14727; reconstituted apoptosome caspase-3 activity, DEVD-Rh110 fluorescence; inhibition, % at 20 µM; actives 0.71% (n = 330,000); AID 489030; active means inhibition of at least 40% at 20 µM;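 further: plate controls were DMSO wells for no effect and DEVD-CHO caspase inhibitor wells for full effect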
#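 Material: reconstituted apoptosome with Apaf-1, cytochrome c, caspase-9, procaspase-3, dATP; medium: pH 7.5 Hepes buffer with CHAPS, BSA, DTT; also added: cytochrome c and DEVD-Rh110 substrate; timing: 30 min plus 50 min, RT; signal: Rh110 fluorescence intensity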
# Apaf-1 inh conf: Apaf-1 inhibition, single-dose confirmed | shares compounds with Apaf-1 inh | actives 25% (n = 1,800) | reconstituted apoptosome, caspase-3 DEVD-Rh110 fluorescence | inhibition, % at 20 µM;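 active means mean inhibition of at least 40% at 20 µM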;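 further: plate controls were DMSO wells for no effect and DEVD-CHO caspase inhibitor control wells for full effect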
# Rh110 interf inh: counter-screen for Apaf-1 inhibitors: fluorescence interference | AID 504615 | Rh110 fluorescence interference, quenched caspase reaction | activation (fluorescence interference), % at 20 µM | 1,800 tested, under 10 active | shares compounds with Apaf-1 inh;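 active means signal rise of 40% or more at 20 µM, treated as a fluorescence artifact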
# Fluor interf inh: counter-screen for Apaf-1 inhibitors: fluorescence interference, dose response | fluorescence interference counterscreen, Apaf-1 assay format | shares compounds with Apaf-1 inh | AID 588538 | 460 tested, under 10 active | IC50, µM; call rule not given here
# Starred values were filed as active, the others as inactive; i = inactive; nt = no result given. An excerpt weighted towards active compounds, which were near 2.4% of everything screened.
SMILES,ANO1 activ,ANO1 block,UBC13 polyUb,DNA FID counter,Apaf-1 inh,Apaf-1 inh conf,Rh110 interf inh,others
Oc1ccc(N=Cc2ccc(OCc3ccccc3)cc2)cc1,i,i,-5,4,93*,17,-4,
Cc1[nH]n(-c2ccccc2)c(=O)c1/C=N/NC(=O)c1ccc(O)cc1O,i,i,-33,-6,73*,84*,9,Fluor interf inh=>100
CC1=CC(C)(C)N2C(=O)C(=Nc3ccc(O)cc3)c3cccc1c32,i,i,-28,-1,90*,15,-3,
COCCN(C(=O)COC(=O)/C=C/c1ccc(C(F)(F)F)cc1)c1c(N)n(Cc2ccccc2)c(=O)[nH]c1=O,i,i,-12,nt,44*,6,3,
Cc1ccc(-n2nc3ccc(N)cc3n2)cc1C,i,i,-23,-3,80*,29,1,
O=C(Cn1nc(CNc2ccc(Cl)cc2)[n+]2c1CCCCC2)c1ccc(Br)cc1,i,i,42,23,25,nt,nt,
Cn1c(=O)n(C)c2cc(NS(=O)(=O)c3ccc4c(c3)CCCC4)ccc21,i,i,0,-27,8,nt,nt,
CC1CCCCN1C(=O)Cn1c(=O)oc2cc(S(=O)(=O)N3CCCC3)ccc21 (stereo not drawn),i,i,3,-25,-1,nt,nt,
Cc1ccc2[nH]c3c(N4CCN(Cc5ccc6c(c5)OCO6)CC4)ncnc3c2c1,nt,nt,nt,3,nt,nt,nt,
Cc1ccc2cc(C(c3nnnn3Cc3ccccc3)N3CCc4ccccc43)c(=O)[nH]c2c1 (stereo not drawn),i,i,6,-12,43*,18,4,
CCOC(=O)N1CCc2c(sc3c2C(=O)NC(c2ccccc2)N3)C1 (stereo not drawn),i,i,-22,-6,81*,20,1,
Cc1ccccc1NC(=S)Nc1cccc2cnccc12,i,i,-30,11,91*,9,1,
COc1ccc(/C=C2/C(=O)N(c3cccc(F)c3)N=C2C)c(OC)c1,i,i,-22,-1,90*,17,2,
Cc1ccc2c(c1)N(CC(=O)Nc1nccs1)C(=O)CO2,i,nt,-9,nt,-7,nt,nt,
O=S(=O)(c1ccc(Br)cc1)N1CCN(c2ccc3nnc(-c4ccccc4)n3n2)CC1,i,i,35,-1,41*,55*,12,Fluor interf inh=>100
Cc1ccc(NC(=S)Nc2cccc3cnccc23)cc1,i,i,-50,4,96*,20,-1,
CCOC(=O)c1sc(NC(=O)c2cccnc2)c(C#N)c1C,i,i,7,-2,-1,nt,nt,
COc1ccc(OCCNc2c([N+](=O)[O-])c(=O)oc3ccccc23)cc1,i,i,-9,0,73*,87*,-2,Fluor interf inh=>100
COc1ccc(-c2nc(N)ncc2-c2ccccc2)c(O)c1,i,i,0,-14,8,nt,nt,
Cn1c(SCC(=O)Nc2ccc3nc(SCC(=O)N4CCCC4)sc3c2)nnc1-c1ccccc1,nt,i,-10,-27,66*,12,-2,
CCOc1cc(C(c2c(C)[nH][nH]c2=O)c2c(C)[nH][nH]c2=O)ccc1OS(=O)(=O)c1ccc(C)cc1,i,i,-1,-16,41*,25,19,
COc1ccc(NC(=O)C2=CC(c3ccc(C)cc3)=NS(=O)(=O)N2C)cc1OC,i,i,0,-20,13,nt,nt,
O=C(CCCN1C(=O)c2cccc3cccc(c23)C1=O)NCc1cccnc1,i,i,2,-20,-16,nt,nt,
COc1ccc(CCNC(=O)Cc2cccc(C(F)(F)F)c2)cc1OC,i,i,-2,-13,1,nt,nt,
CCOC(=O)c1sc(NC(=O)c2ccccc2)cc1C,i,i,1,-3,3,nt,nt,
SMILES,ANO1 activ,ANO1 block,UBC13 polyUb,DNA FID counter,Apaf-1 inh,Apaf-1 inh conf,Rh110 interf inh,others
Cc1nnc(-c2ccc(N3CCCCCC3)c([N+](=O)[O-])c2)o1,i,i,-41,-17,5,nt,nt,
CC(=O)Nc1ccc(NC2=C/C(=N/S(=O)(=O)c3cccs3)c3ccccc3C2=O)cc1,i,i,-79,6,90*,94*,-5,Fluor interf inh=>100
CNCc1ccccc1Sc1cccc2ccccc12,i,i,16,14,-1,nt,nt,
CCOC(=O)C1=C(CN2CCN(c3ccc(F)cc3)CC2)NC(=O)NC1c1cccs1 (stereo not drawn),i,i,0,-27,41*,23,14,
O=C(N/N=C\C=C\c1ccc([N+](=O)[O-])o1)c1cccs1,i,i,-25,-20,49*,8,6,
Cc1ccc(-n2c(=O)c3sccc3n(CC(=O)NCc3ccco3)c2=O)cc1F,i,i,-9,-4,6,nt,nt,
COc1ccc([N+](=O)[O-])cc1NCc1ccccc1,i,i,-12,8,21,nt,nt,
CCC(=O)NC1=C(Cl)C(=O)C(NC(=O)CC)=C(Cl)C1=O,i,nt,-41,4,71*,11,1,
Cc1cc(N2O[C@]34C=C[C@]25C[C@@H](O)CC[C@]5(C)C3CC[C@]2(C)[C@@H]([C@H](C)/C=C/[C@H](C)C(C)C)CC[C@H]24)no1 (stereo partly drawn),nt,nt,nt,nt,10,nt,nt,
COc1ccc(Cn2nnc(C(=O)Nc3ccc(F)cc3)c2N)cc1,i,i,2,-2,-7,nt,nt,
COC(C[C@H]1O[C@@H]1C(=O)[C@H](C)OCc1ccccc1)OC,i,i,3,nt,48*,1,1,
CN(C)c1cc(Cl)c2nonc2c1N,i,i,-78,2,94*,52*,3,Fluor interf inh=>100
COc1ccc(OC)c(CN2CCN(C(=O)c3ccc(S(=O)(=O)Nc4ccccc4F)cc3)CC2)c1,i,nt,-1,nt,2,nt,nt,
CCOc1c(O)ccc(/C=C2\SC(=S)NC2=O)c1[N+](=O)[O-],i,i,-45,2,56*,55*,5,Fluor interf inh=>100
Cc1cnc(NC(=O)Cc2cccs2)s1,i,i,-4,-9,6,nt,nt,
CC1OC(Nc2cccc3ccccc23)C(O)C(O)C1O (stereo not drawn),i,i,-68,4,96*,64*,2,Fluor interf inh=>100
COc1ccc(N2CCN(C(=O)c3ccccc3N(C)S(=O)(=O)c3ccc(C)cc3)CC2)cc1,i,i,-4,-59,16,nt,nt,
CS(=O)(=O)c1ccc(NS(=O)(=O)c2ccc(Cl)c(C(=O)NCc3ccco3)c2)cc1,i,nt,-18,nt,-4,nt,nt,
COc1ccc(-n2nc3ccc(N)cc3n2)cc1Cl,i,i,-9,0,95*,55*,9,Fluor interf inh=>100

# Screens as filed in PubChem BioAssay.
